In ChEMBL document CHEMBL3244382, “Structural requirements for antileukemic activity among the naturally occurring and semisynthetic maytansinoids” (J Med Chem, 1978):
Converted amounts (≈) assume the structure as drawn. The source made the active and inactive calls.

Assays:
Mus musculus [1] = test: Toxicity in PS mouse allografted with mouse P388 cells assessed as change in body weight at 3.1 ug/kg relative to control; assay type: organism-based; conditions: in vivo, 0.0031 mg/kg
Method in brief: (§1)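 P388 (PS) leukemia in mice, 6 mice per dose group. Weight change is the difference in grams between treated and control animals. Survivors are recorded on toxicity day, normally 4 days after the first injection.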

Mus musculus [2] = test: Toxicity in PS mouse allografted with mouse P388 cells assessed as change in body weight at 0.8 ug/kg relative to control; assay type: organism-based; conditions: in vivo, 0.0008 mg/kg
Method in brief: (§2)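 PS (P388 leukemia) mice, six per dose group. Toxicity read as the difference in grams between the weights of treated and control animals.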

Mus musculus [3] = test: Toxicity in PS mouse allografted with mouse P388 cells assessed as survival at 50 ug/kg after 4 days; assay type: organism-based; conditions: in vivo, 0.05 mg/kg, 96 h
Method in brief: (§3)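 PS (P388) leukemic mice, six started per dose group. Toxicity scored as survivors on the toxicity day over the number of mice started. The toxicity day is normally 4 days after the first injection.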

Mus musculus [4] = test: Toxicity in PS mouse allografted with mouse P388 cells assessed as survival at 100 ug/kg after 4 days; assay type: organism-based; conditions: in vivo, 0.1 mg/kg, 96 h; method in brief: as §3
Mus musculus [5] = test: Toxicity in PS mouse allografted with mouse P388 cells assessed as survival at 25 ug/kg after 4 days; assay type: organism-based; conditions: in vivo, 0.025 mg/kg, 96 h; method in brief: as §3
Mus musculus [6] = test: Toxicity in PS mouse allografted with mouse P388 cells assessed as survival at 12.5 ug/kg after 4 days; assay type: organism-based; conditions: in vivo, 0.0125 mg/kg, 96 h; method in brief: as §3
Mus musculus [7] = test: Toxicity in PS mouse allografted with mouse P388 cells assessed as survival at 6.2 ug/kg after 4 days; assay type: organism-based; conditions: in vivo, 0.0062 mg/kg, 96 h; method in brief: as §3
Mus musculus [8] = test: Toxicity in PS mouse allografted with mouse P388 cells assessed as survival at 3.1 ug/kg after 4 days; assay type: organism-based; conditions: in vivo, 0.0031 mg/kg, 96 h; method in brief: as §3
Mus musculus [9] = test: Toxicity in PS mouse allografted with mouse P388 cells assessed as survival at 1.6 ug/kg after 4 days; assay type: organism-based; conditions: in vivo, 0.0016 mg/kg, 96 h; method in brief: as §3
Mus musculus [10] = test: Toxicity in PS mouse allografted with mouse P388 cells assessed as survival at 0.8 ug/kg after 4 days; assay type: organism-based; conditions: in vivo, 0.0008 mg/kg, 96 h; method in brief: as §3
Mus musculus [11] = test: Toxicity in PS mouse allografted with mouse P388 cells assessed as survival at 200 ug/kg after 4 days; assay type: organism-based; conditions: in vivo, 0.2 mg/kg, 96 h; method in brief: as §3
Mus musculus [12] = test: Toxicity in PS mouse allografted with mouse P388 cells assessed as survival at 1.5 ug/kg after 4 days; assay type: organism-based; conditions: in vivo, 0.0015 mg/kg, 96 h; method in brief: as §3
Mus musculus [13] = test: Toxicity in PS mouse allografted with mouse P388 cells assessed as change in body weight at 100 ug/kg relative to control; assay type: organism-based; conditions: in vivo, 0.1 mg/kg; method in brief: as §1
Mus musculus [14] = test: Toxicity in PS mouse allografted with mouse P388 cells assessed as change in body weight at 50 ug/kg relative to control; assay type: organism-based; conditions: in vivo, 0.05 mg/kg; method in brief: as §1
Mus musculus [15] = test: Toxicity in PS mouse allografted with mouse P388 cells assessed as change in body weight at 25 ug/kg relative to control; assay type: organism-based; conditions: in vivo, 0.025 mg/kg; method in brief: as §1
Mus musculus [16] = test: Toxicity in PS mouse allografted with mouse P388 cells assessed as change in body weight at 12.5 ug/kg relative to control; assay type: organism-based; conditions: in vivo, 0.0125 mg/kg; method in brief: as §1
Mus musculus [17] = test: Toxicity in PS mouse allografted with mouse P388 cells assessed as change in body weight at 6.2 ug/kg relative to control; assay type: organism-based; conditions: in vivo, 0.0062 mg/kg; method in brief: as §1
Mus musculus [18] = test: Toxicity in PS mouse allografted with mouse P388 cells assessed as change in body weight at 200 ug/kg relative to control; assay type: organism-based; conditions: in vivo, 0.2 mg/kg; method in brief: as §1
Mus musculus [19] = test: Toxicity in PS mouse allografted with mouse P388 cells assessed as change in body weight at 1.5 ug/kg relative to control; assay type: organism-based; conditions: in vivo, 0.0015 mg/kg; method in brief: as §2
P388 [20] = test: Antitumor activity against mouse P388 cells allografted in PS mouse assessed as median survival time at 100 ug/kg relative to control; assay type: functional
Method in brief: (§4)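 P388 leukemia (PS) in mice, six mice started per dose group. Read-out is T/C: median survival time of the treated group divided by that of the untreated control group, expressed as a percent. The NIH protocol counts a compound as active when T/C > 125%.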

P388 [21] = test: Antitumor activity against mouse P388 cells allografted in PS mouse assessed as median survival time at 50 ug/kg relative to control; assay type: functional; method in brief: as §4
P388 [22] = test: Antitumor activity against mouse P388 cells allografted in PS mouse assessed as median survival time at 25 ug/kg relative to control; assay type: functional; method in brief: as §4
P388 [23] = test: Antitumor activity against mouse P388 cells allografted in PS mouse assessed as median survival time at 12.5 ug/kg relative to control; assay type: functional; method in brief: as §4
P388 [24] = test: Antitumor activity against mouse P388 cells allografted in PS mouse assessed as median survival time at 6.2 ug/kg relative to control; assay type: functional; method in brief: as §4
P388 [25] = test: Antitumor activity against mouse P388 cells allografted in PS mouse assessed as median survival time at 3.1 ug/kg relative to control; assay type: functional; method in brief: as §4
P388 [26] = test: Antitumor activity against mouse P388 cells allografted in PS mouse assessed as median survival time at 0.8 ug/kg relative to control; assay type: functional; method in brief: as §4
P388 [27] = test: Antitumor activity against mouse P388 cells allografted in PS mouse assessed as median survival time at 200 ug/kg relative to control; assay type: functional; method in brief: as §4
P388 [28] = test: Antitumor activity against mouse P388 cells allografted in PS mouse assessed as median survival time at 1.5 ug/kg relative to control; assay type: functional; method in brief: as §4
KB = test: Cytotoxicity against human KB cells; assay type: functional; conditions: read-out: ED50 (the source's name)
Tubulin (Homo sapiens) = Tubulin (Homo sapiens) (UniProt P68371+Q9H4B7+P0DPH7+P68366+Q13509+Q71U36+P04350+Q3ZCM7+P07437+P68363+Q9BQE3+Q6PEY2+Q13885+Q9BVA1+Q9BUF5); test: Inhibition of brain tubulin polymerization (unknown origin) at 37 degC by spectrophotometry
Paracentrotus lividus = test: Antimitotic activity against sea urchin eggs assessed as drug level causing inhibition of mitosis; assay type: functional; conditions: Egg

For `COc1cc2cc(c1Cl)N(C)C(=O)C[C@H](OC(C)=O)[C@]1(C)O[C@H]1[C@H](C)[C@@H]1C[C@@](O)(NC(=O)O1)[C@H](OC)/C=C/C=C(\C)C2`, the Activity (Mus musculus [1]) was -1 g, the Activity (Mus musculus [2]) was 0 g and the Activity (Mus musculus [3]) was “Non-toxic”. For the same compound, the Activity (Mus musculus [4]) was “Non-toxic”, the Activity (Mus musculus [5]) was “Non-toxic” and the Activity (Mus musculus [6]) was “Non-toxic”. For the same compound, the Activity (Mus musculus [7]) was “Non-toxic”, the Activity (Mus musculus [8]) was “Non-toxic” and the Activity (Mus musculus [9]) was “Non-toxic”. For the same compound, the Activity (Mus musculus [10]) was “Non-toxic”, the Activity (Mus musculus [11]) was “Non-toxic” and the Activity (Mus musculus [12]) was “Non-toxic”. It also gave an Activity (Mus musculus [13]) of -0.6 g, an Activity (Mus musculus [14]) of -0.3 g and an Activity (Mus musculus [15]) of -1.2 g. The Activity (Mus musculus [16]) was 0.3 g, the Activity (Mus musculus [17]) was 0.5 g and the Activity (Mus musculus [18]) was -3.7 g. The Activity (Mus musculus [19]) was -1.1 g, the T/C (P388 [20]) was 230% and the T/C (P388 [21]) was 183%. The T/C (P388 [22]) was 173%, the T/C (P388 [23]) was 158% and the T/C (P388 [24]) was 150%. It also gave a T/C (P388 [25]) of 133%, a T/C (P388 [26]) of 110% and a T/C (P388 [27]) of 100%. The T/C (P388 [28]) was 150%, the EC50 (KB) was 0.0018 ng/mL (≈ 0.00296 nM) and the inhibition (Tubulin (Homo sapiens)) was “Active”. The Activity (Paracentrotus lividus) was 1 ×10⁻⁸ mol/L.
